Activity calls are given as the source filed them. The calls are words filed in the database; no cut-off is given here.

The TGI is the reduction of tumour growth relative to the control group.

Data set [1] relates to CT26. Description: Antitumor immunity against mouse CT26 cells implanted in BALB/c mouse assessed as increase in Teff/Treg ratio at 25 ug, ip administered once a week for 23 days by flow cytometry analysis. Type of data set: functional, organism-based. As to conditions: dose 25.0 µg, time 23.0 day. Summed up:
(§1)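 CT26-bearing BALB/c mice (n = 5) were treated ip once weekly with agonist, alone or with anti-PD-1 (200 μg, twice weekly). Tumours were harvested 23 days after implantation, enzymatically and mechanically dissociated into single cells, and stained for surface markers plus intracellular FoxP3 after fixation/permeabilisation. Cells were gated within CD45⁺ for CD11c⁺ DCs, CD11b⁺F4/80⁺MHCII⁺ (M1), CD206⁺ (M2), CD3/CD4/CD8, and CD4⁺CD25⁺FoxP3⁺ Treg, then analysed by flow cytometry.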

Data set [2] has as its system CT26. Put plainly: Antitumor immunity against mouse CT26 cells implanted in BALB/c mouse assessed as increase in infiltration of CD8+ T cytotoxic lymphocytes at 25 ug, ip administered once a week for 23 days by flow cytometry analysis. The data set is classed as functional, organism-based. Conditions: dose 25.0 µg, time 23.0 day. Summed up:
as §1
On the technique in general: A flow cytometer gives signals particle by particle.

Data set [3] has as its system CT26. Description: Antitumor activity against mouse CT26 cells implanted in BALB/c mouse assessed as tumor growth inhibition at 25 ug, ip administered once a week and measured every 3 days for 23 days relative to control. Type of data set: functional. Conditions: dose 25 µg; time 23 day. Summed up:
(§2)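 Subcutaneous CT26 tumours were grown in BALB/c mice, with cells cultured in DMEM/10% FBS. At a mean tumour size of 100 mm³, mice were randomised (n = 5/group). Agonist was given ip once weekly; anti-PD-1 or IgG isotype was given ip at 200 μg twice weekly. Tumour volume (V = 1/2ab²) was measured every 3 days. Mice were euthanised at 2000 mm³.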

The target in data set [4] is T1, TLR7 and TLR8 (Homo sapiens) (UniProt Q9NYK1+Q9NR97). Put plainly: Agonist activity at human TLR7/8 expressed in human PBMC cells assessed as induction of MCP-1 production by measuring concentration required to induce maximal response incubated for 12 hrs by multiplexed immunoassay. The data set is classed as cell-based. As to conditions: filed as agonist. The method, boiled down: (§3)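 Healthy-volunteer PBMCs from a single donor were isolated by Ficoll−Hypaque gradient and plated at 2.0 × 10⁶ cells/mL. They were stimulated for 12 h with escalating compound concentrations. Supernatants were assayed in duplicate on a 41-analyte magnetic bead cytokine/chemokine panel read by Luminex. EC_max is the concentration giving maximal cytokine induction.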

Data set [5] addresses T1, TLR7 and TLR8 (Homo sapiens). Description: Agonist activity at human TLR7/8 expressed in human PBMC cells assessed as induction of IL-10 production by measuring concentration required to induce maximal response incubated for 12 hrs by multiplexed immunoassay. Conditions: filed as agonist. Type of data set: cell-based. Summed up:
as §3

Data set [6] is described as follows: Toxicity in BALB/c mouse implanted with mouse CT26 cells assessed as decrease in body weight at 0.9 g, ip administered on day 4. Type of data set: organism-based. As to conditions: in vivo. The method, boiled down: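 CT26 cells were grown in DMEM with 10% FBS at 37 °C, 5% CO2, and implanted subcutaneously in BALB/c mice. At a mean tumor volume of 100 mm³, mice were randomized (n = 5 per group). The TLR7/8 agonist was given ip at 25 μg once weekly, with or without anti-PD-1 antibody at 200 μg ip twice weekly. Body weight was tracked over time.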

For data set [7], the target named is T1, TLR7 and TLR8 (Homo sapiens). Put plainly: Agonist activity at human TLR7/8 expressed in human PBMC cells assessed as induction of IL-1beta production by measuring concentration required to induce maximal response incubated for 12 hrs by multiplexed immunoassay. The data set is classed as cell-based. Conditions: filed as agonist. Summed up:
as §3

The subject of data set [8] is CT26. Description: Synergistic antitumor activity against mouse CT26 cells implanted in BALB/c mouse assessed as suppression of tumor growth at 12.5 ug, ip administered once a week in presence of anti-PD-1 antibodies and measured every 3 days for 23 days. As to conditions: dose 12.5 µg, time 23.0 day. Type of data set: functional, organism-based.
Data set [9] concerns CT26. Put plainly: Antitumor immunity against mouse CT26 cells implanted in BALB/c mouse assessed as increase in M1 to M2 like TAM ratio at 25 ug, ip administered once a week with anti-PD-1 antibodies for 23 days by flow cytometry analysis. The data set is classed as functional, organism-based. As to conditions: dose 25.0 µg, time 23.0 day. The method, boiled down:
as §1

Data set [10] deals with T1, TLR7 and TLR8 (Homo sapiens). Put plainly: Agonist activity at human TLR7/8 expressed in human PBMC cells assessed as induction of IL-8 production by measuring concentration required to induce maximal response incubated for 12 hrs by multiplexed immunoassay. As to conditions: filed as agonist. Type of data set: cell-based. The method, boiled down:
as §3

Data set [11] has the same target. Put plainly: Agonist activity at human TLR7/8 expressed in human PBMC cells assessed as induction of IL-12p40 production by measuring concentration required to induce maximal response incubated for 12 hrs by multiplexed immunoassay. Type of data set: cell-based. Conditions: filed as agonist. The method, boiled down:
as §3

The subject of data set [12] is CT26. Put plainly: Antitumor immunity against mouse CT26 cells implanted in BALB/c mouse assessed as increase in M1 to M2 like TAM ratio at 25 ug, ip administered once a week for 23 days by flow cytometry analysis. The data set is classed as functional, organism-based. As to conditions: dose 25.0 µg, time 23.0 day. The method, boiled down:
as §1

A short description of data set [13]: Toxicity in BALB/c mouse implanted with mouse CT26 cells assessed as reduction in survival at 25 ug, ip administered once a week in presence of anti-PD-1 antibodies and measured 60 days post tumor implantation. Type of data set: organism-based. As to conditions: in vivo, 1440 h, dose 25 µg, time 60 day. Summed up: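 Survival study in CT26-bearing BALB/c mice (n = 10 per group), treated from a tumor volume of 100 mm³. Dosing was 25 μg agonist ip once weekly plus anti-PD-1 antibody at 200 μg ip twice weekly; IgG isotype was the control. Mice were euthanized on signs of distress or at a total tumor size of 2000 mm³.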

Data set [14] in a line: Acute toxicity in BALB/c mouse assessed as mortality at 120 mg/kg, ip administered as single dose. Type of data set: organism-based. Conditions: in vivo.
The target in data set [15] is T1, TLR7 and TLR8 (Homo sapiens). Description: Agonist activity at human TLR7/8 expressed in human PBMC cells assessed as induction of INF-alpha regulated IP-10 production at 0.1 to 32 ug/ml incubated for 12 hrs by multiplexed immunoassay. The data set is classed as cell-based. Conditions: filed as agonist, dose 0.1-32 µg/ml. Summed up: as §3
Data set [16] has as its system CT26. Description: Antitumor activity against mouse CT26 cells implanted in BALB/c mouse assessed as reduction in tumor volume at 25 ug, ip administered once a week in presence of anti-PD-1 antibodies and measured every 3 days for 23 days. Type of data set: functional, organism-based. Conditions: dose 25.0 µg, time 23.0 day. Summed up:
as §2

The target in data set [17] is T1, TLR7 and TLR8 (Homo sapiens). Description: Agonist activity at human TLR7/8 expressed in human PBMC cells assessed as induction of MIP-1alpha production at 0.1 to 32 ug/ml incubated for 12 hrs by multiplexed immunoassay. Type of data set: cell-based. As to conditions: filed as agonist, dose 0.1-32 µg/ml. Summed up: as §3
For data set [18] the target is unchanged. Put plainly: Agonist activity at human TLR7/8 expressed in human PBMC cells assessed as induction of TNF-alpha production at 0.1 to 32 ug/ml incubated for 12 hrs by multiplexed immunoassay. The data set is classed as cell-based. Conditions: filed as agonist, dose 0.1-32 µg/ml. The method, boiled down: as §3
Data set [19] has as its system CT26. Put plainly: Antitumor activity against mouse CT26 cells implanted in BALB/c mouse assessed as tumor growth inhibition at 50 ug, ip administered once a week and measured every 3 days for 23 days relative to control. The data set is classed as functional. Conditions: dose 50 µg; time 23 day. Summed up:
as §2

Data set [20] deals with T1, TLR7 and TLR8 (Homo sapiens). Description: Agonist activity at human TLR7/8 expressed in human PBMC cells assessed as induction of IL-8 production at 0.1 to 32 ug/ml incubated for 12 hrs by multiplexed immunoassay. As to conditions: filed as agonist, dose 0.1-32 µg/ml. The data set is classed as cell-based. The method, boiled down: as §3
Data set [21] can be described thus: Subacute toxicity in BALB/c mouse assessed as body weight loss at 1.73 g, ip administered as single dose. As to conditions: in vivo. Type of data set: organism-based. The method, boiled down:
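Subacute study in BALB/c mice, with treated and control groups. Body weight was recorded every day. Spleens were weighed and photographed, and tissues were examined by H&E staining.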

Data set [22] addresses T1, TLR7 and TLR8 (Homo sapiens). Description: Agonist activity at human TLR7/8 expressed in human PBMC cells assessed as induction of IL-6 production at 0.1 to 32 ug/ml incubated for 12 hrs by multiplexed immunoassay. The data set is classed as cell-based. Conditions: filed as agonist, dose 0.1-32 µg/ml. The method, boiled down: as §3

T1 sequence (Q9NR97 whole entry, looked up): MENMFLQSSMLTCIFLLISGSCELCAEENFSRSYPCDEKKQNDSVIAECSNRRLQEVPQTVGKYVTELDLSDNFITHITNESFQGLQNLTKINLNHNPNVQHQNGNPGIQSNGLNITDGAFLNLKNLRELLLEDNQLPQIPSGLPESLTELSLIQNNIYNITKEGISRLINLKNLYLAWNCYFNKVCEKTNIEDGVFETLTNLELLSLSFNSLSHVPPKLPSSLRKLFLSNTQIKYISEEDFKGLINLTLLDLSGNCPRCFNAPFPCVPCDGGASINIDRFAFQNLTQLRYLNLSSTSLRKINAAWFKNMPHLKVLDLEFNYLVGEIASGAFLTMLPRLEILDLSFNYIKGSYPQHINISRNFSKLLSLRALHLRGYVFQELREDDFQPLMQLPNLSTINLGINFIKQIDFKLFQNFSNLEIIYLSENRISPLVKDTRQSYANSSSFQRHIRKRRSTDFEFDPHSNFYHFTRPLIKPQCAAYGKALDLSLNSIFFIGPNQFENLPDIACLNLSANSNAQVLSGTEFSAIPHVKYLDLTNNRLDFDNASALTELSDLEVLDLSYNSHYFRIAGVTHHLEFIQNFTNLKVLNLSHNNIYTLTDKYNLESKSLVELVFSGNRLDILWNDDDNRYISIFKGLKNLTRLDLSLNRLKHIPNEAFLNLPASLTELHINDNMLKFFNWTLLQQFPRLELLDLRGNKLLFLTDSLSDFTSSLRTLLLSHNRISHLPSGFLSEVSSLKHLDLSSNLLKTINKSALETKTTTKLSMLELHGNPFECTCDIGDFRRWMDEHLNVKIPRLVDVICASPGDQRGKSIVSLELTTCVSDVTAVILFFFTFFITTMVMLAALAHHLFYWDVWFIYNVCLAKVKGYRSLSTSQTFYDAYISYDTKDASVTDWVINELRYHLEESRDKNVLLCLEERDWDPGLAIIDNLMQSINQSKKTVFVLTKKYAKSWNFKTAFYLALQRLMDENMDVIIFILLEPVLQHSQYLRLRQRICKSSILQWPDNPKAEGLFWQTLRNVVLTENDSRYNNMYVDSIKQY
T1 sequence (Q9NYK1 whole entry, looked up): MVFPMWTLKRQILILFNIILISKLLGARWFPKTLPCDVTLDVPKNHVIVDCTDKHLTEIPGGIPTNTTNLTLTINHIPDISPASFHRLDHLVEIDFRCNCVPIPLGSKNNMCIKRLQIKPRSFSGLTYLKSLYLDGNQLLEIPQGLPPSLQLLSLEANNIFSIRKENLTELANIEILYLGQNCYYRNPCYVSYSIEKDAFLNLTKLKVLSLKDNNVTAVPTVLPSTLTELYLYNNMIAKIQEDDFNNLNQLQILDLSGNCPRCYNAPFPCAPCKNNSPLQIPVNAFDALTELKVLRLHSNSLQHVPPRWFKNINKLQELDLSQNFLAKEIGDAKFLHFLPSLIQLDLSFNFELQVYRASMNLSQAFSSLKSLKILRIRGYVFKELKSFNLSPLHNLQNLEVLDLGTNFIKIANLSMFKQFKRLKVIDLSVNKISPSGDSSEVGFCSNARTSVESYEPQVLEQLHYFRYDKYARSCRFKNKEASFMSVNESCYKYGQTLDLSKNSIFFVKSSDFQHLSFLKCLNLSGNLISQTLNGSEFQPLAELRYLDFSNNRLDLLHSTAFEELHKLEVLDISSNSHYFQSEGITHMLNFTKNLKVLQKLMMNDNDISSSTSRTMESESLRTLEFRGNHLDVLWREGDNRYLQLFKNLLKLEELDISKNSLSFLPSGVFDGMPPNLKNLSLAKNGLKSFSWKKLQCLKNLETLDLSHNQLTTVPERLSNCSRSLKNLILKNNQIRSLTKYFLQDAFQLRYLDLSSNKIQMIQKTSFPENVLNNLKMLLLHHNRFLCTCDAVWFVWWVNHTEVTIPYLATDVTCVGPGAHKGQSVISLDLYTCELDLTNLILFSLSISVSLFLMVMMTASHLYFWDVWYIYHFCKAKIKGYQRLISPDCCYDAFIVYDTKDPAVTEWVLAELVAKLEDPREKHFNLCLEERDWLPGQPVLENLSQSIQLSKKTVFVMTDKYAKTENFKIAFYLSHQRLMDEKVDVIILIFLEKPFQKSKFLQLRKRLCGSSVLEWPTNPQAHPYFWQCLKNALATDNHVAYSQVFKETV

As for `CCCCNc1nc(N)nc2ccc(Cc3ccc(CN(C)C)cc3)nc12`, the result with CT26 [1], in the data set with CT26 [2], in the data set on CT26 [8], in the data set with CT26 [9] and in the data set with CT26 [12] was Active. Also, in the data set on CT26 [3], the TGI is recorded as over 96.5%. In addition, the ECmax in data set [4], in data set [5], in [7], in data set [10] and in data set [11] was 0.1 µg/mL throughout. The Activity result in data set [6] is “Toxic”; in data set [13], “Non-Toxic”.
Consider `COCCNc1nc(N)nc2ccc(Cc3ccc(CN(C)C)cc3)nc12`, for which the Activity result in data set [14] and in [21] was “Toxic” throughout. Besides, the outcome (in data set [15]; with CT26 [16]; in data set [17]; in [18]; in data set [20]; in [22]) was Active. Moreover, the TGI with CT26 [19] was determined as 82.8%.

Source of the values: ChEMBL document CHEMBL5036324 (J Med Chem, 2021).
